High-throughput results (PubChem BioAssay)
ABHD4 inh: inhibits mouse alpha/beta hydrolase domain 4. inhibition, % at 8.92 µM. AID 720543. Q8VD66. purified mABHD4, FP-Rh probe fluorescence polarization. actives 0.54% (n = 370,000);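 active = inhibition exceeding the mean over every tested compound plus 3 SD, cut at about 30% in these data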;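 note: 0% = plate median of compound wells and 100% = S159A mutant with DMSO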
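Assay system: mABHD4 protein; medium: HEPES pH 7.0, NaCl, Pluronic buffer; dosing: 8.92 µM, single dose; schedule: 45 min + 60 min at 25 °C; signal: FP readout, ex 525 nm / em 598 nm; read-out: normalized percent inhibition of probe labeling; repeats: single replicate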
SIAE primary: blocks human sialic acid acetylesterase | inhibition, % at 9.66 µM | AID 1053197 | actives 0.69% (n = 370,000) | SIAE FP-Rh probe binding, fluorescence polarization;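 active = inhibition above a cutoff: mean of compounds within the control limits plus 3 SD of those, cut at about 17% in these data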;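 note: 0% = plate median of compound wells and 100% = probe without SIAE protein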
Target sequence (Q9HAT2 whole entry, looked up): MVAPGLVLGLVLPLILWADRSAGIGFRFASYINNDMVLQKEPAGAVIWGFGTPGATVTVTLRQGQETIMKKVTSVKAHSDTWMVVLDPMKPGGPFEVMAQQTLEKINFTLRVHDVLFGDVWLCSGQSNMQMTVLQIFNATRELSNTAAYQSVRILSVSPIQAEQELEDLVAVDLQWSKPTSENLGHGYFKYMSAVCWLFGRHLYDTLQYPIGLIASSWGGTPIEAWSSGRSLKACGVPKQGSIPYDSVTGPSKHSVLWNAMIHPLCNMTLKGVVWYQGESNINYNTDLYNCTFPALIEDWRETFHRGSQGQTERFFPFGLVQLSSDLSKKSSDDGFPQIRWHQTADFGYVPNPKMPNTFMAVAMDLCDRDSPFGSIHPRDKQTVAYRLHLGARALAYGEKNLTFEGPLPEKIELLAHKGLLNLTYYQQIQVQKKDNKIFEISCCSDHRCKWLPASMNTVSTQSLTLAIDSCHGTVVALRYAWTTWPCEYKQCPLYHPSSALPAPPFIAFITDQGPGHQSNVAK
rCAG binder: molecules binding r(CAG) RNA repeats; r(CAG) RNA repeat, TO-PRO-1 dye displacement fluorescence; inhibition, % at 3 µM; actives 1.3% (n = 370,000);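 active = inhibition above the plate cutoff, the mean of all test compounds on that plate plus 3 SD, cut at about 35% in these data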;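 note: 0% = DMSO alone and 100% = 100 µM mitoxantrone as full dye displacement; higher means more dye released from RNA so lower well fluorescence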
HTRA1 inh: blocks human HTRA1 serine peptidase | AID 504803 | recombinant HTRA1, FP-rhodamine activity-based probe, fluorescence polarization | inhibition, % at 5.96 µM | actives 0.5% (n = 340,000); in the data active = inhibition above about 36%;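 note: 0% = enzyme with DMSO and 100% = wells lacking enzyme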
TCR CD3 inh: blocks the human TCR-CD3 interaction; TAMRA-labeled TCR probe fluorescence, biochemical; inhibition, % at 9.4 µM; actives 0.37% (n = 360,000); in the data active = inhibition above about 19%;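 note: recombinant mutant TCR 2C K166C tagged with TAMRA read by polarization; 0% = receptor in buffer alone and 100% = receptor with positive control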
* = called active by the depositor; / = no result shown; ! = not confirmed by another sample. Compounds with a hit are over-represented: about 2.5% of the library has one in this group of screens.

SMILES	ABHD4 inh	SIAE primary	rCAG binder	HTRA1 inh	TCR CD3 inh
Nc1c(N2CCOCC2)cc(Cl)c2nonc12	0.8	3.4	-2.2	1.0	8.7
COc1ccc(-n2c(SCC(=O)Nc3ccc(NC(C)=O)cc3)nc3ccccc3c2=O)cc1	-1.8	-14.9	2.7	-4.6	1.5
COc1cc2c(cc1NC(=O)Nc1ccccc1)oc1ccccc12	-30.2	-8.2	35.1*	-5.6	-3.6
CO[C@@]1(NC(=O)CSCC#N)C(=O)N2C(C(=O)O)=C(CSc3nnnn3C)CS[C@@H]21	-2.0	7.5	52.0*	5.6	-2.5
C/C=C/c1ccc(OCCn2nnc3ccccc32)c(OC)c1	-1.6	-2.6	-3.0	-4.4	3.5
COc1ccc(NC(=S)NNC(=S)Nc2cccc(C(F)(F)F)c2)cc1	12.2	31.1*	17.1	28.0	-4.7
O=C(NCc1ccc(OC(F)(F)F)cc1)C1CC(c2c(Cl)cccc2Cl)=NO1 (stereo unspecified)	-20.5	6.6	-6.2	-22.4	1.6
O=C(CN1C(=O)/C(=C\c2ccco2)SC1=S)Nc1ccc(O)cc1C(=O)O	-21.2	8.7	88.4*	-4.5	-4.1
CCCc1nc2c(o1)CC(CC(C)SCC)CC2=O (stereo unspecified)	-1.6	-0.7	-7.2	2.5	2.8
N#CC1=C2SCN(Cc3ccco3)CN2C(=O)CC1c1cccc2ccccc12 (stereo unspecified)	2.6	7.2	37.3*	-17.5	0.0
COc1ccc(OCCCC(=O)OCC(=O)Nc2c(C)nn(-c3ccccc3)c2C)cc1	-0.6	-0.2	-7.0	-2.5	-7.8
CCCCNCC1CCCO1 (stereo unspecified)	-1.8	3.4	-0.5	-17.2	3.8
COc1cccc2c1nc(C)c1cc(C)oc12	11.7	3.1	5.7	-3.3	3.3
CCc1cccc2cc3c(N)c(C(=O)Nc4ccc(S(=O)(=O)N5CCCC5)cc4)sc3nc12	7.0	27.4*	8.7	-3.7	-7.2
CC(=O)Oc1cc(O)c2c(=O)c(OC(C)=O)c(-c3ccc(OC(C)=O)c(OC(C)=O)c3)oc2c1	/	/	/	49.5*	/
N#Cc1c(C(F)(F)F)cc(-c2ccccc2Cl)[nH]c1=O	-56.6	-76.0	37.0*	-18.2	-3.4
CN1c2ccsc2C(O)=C(C(=S)Nc2ccc(F)c(Cl)c2)S1(=O)=O	-17.3	-2.8	66.5*	-12.1	-3.5
COC(=O)C1(Cc2cc(-c3ccc(OC)cc3OC)no2)CCN(C(=O)OC(C)(C)C)CC1	-10.3	9.9	-6.0	-5.9	-1.2
COc1ccc(-c2cc(C(=O)Nc3cc(OC)cc(C(=O)Nc4cccc(C(F)(F)F)c4)c3)[nH]n2)cc1	-32.2	-123.4	7.5	-101.9	68.3*!
COCCCOc1cc(NCc2ccccc2)c2ncn(C(C)C)c2c1	7.9	4.0	-8.6	5.0	3.0
Cc1ccc2nc(N3C(=O)C(O)=C(C(=O)c4ccc(C)o4)C3c3ccc(O)cc3)sc2c1 (stereo unspecified)	-21.2	-13.7	69.3*	-28.9	-8.3
NC(=O)NC(=O)CSc1ccccc1	1.2	-6.2	-3.1	-2.6	3.9
O=C(O)Cn1c2c(c3ccccc31)CSc1ccc(Cl)cc1-2	6.8	-7.3	58.2*	3.8	8.6
CC(=O)c1c(N2CCOCC2)nc2ccc(Br)cc2c1-c1ccccc1	3.5	19.4*	-2.3	/	-4.9
CCC(Sc1nc(-c2ccccc2)c(C#N)c(=O)[nH]1)C(=O)Nc1cc(C)on1 (stereo unspecified)	-13.5	-8.8	50.2*	-10.2	-3.0
SMILES	ABHD4 inh	SIAE primary	rCAG binder	HTRA1 inh	TCR CD3 inh
CCc1ccc2c(c1)C1(NN=C(c3cccc4ccccc34)S1)C(=O)N2 (stereo unspecified)	28.8	4.6	16.6	54.7*	-1.5
COCCN(Cc1ccc(C)cc1)C(=O)[C@H]1O[C@@H](n2ccc(N)nc2=O)[C@H](O)[C@@H]1O	4.3	-4.0	1.4	/	-0.8
CN1CCN(Cc2c(O)ccc3occ(C(=O)c4ccccc4)c23)CC1	2.7	-0.1	-4.9	7.1	5.6
CCC(=O)N1CCN(c2ccc(NC(=O)c3ccc4c(c3)OCO4)cc2)CC1	-3.5	101.4*	2.6	11.6	-2.2
Cc1ccc(S(=O)(=O)C(C#N)c2nc3ccccc3nc2N2CC(C)OC(C)C2)cc1C (stereo unspecified)	0.9	2.5	39.2*	0.9	-8.4
CCCCCCCCCCOC(=O)Cn1c(COc2ccccc2C)[n+](C)c2ccccc21	/	/	/	32.0	/
CCOC(=O)Cn1c(C)c(Br)c(COC)c(C#N)c1=O	-6.1	-6.7	-4.5	-1.9	-4.8
CCOc1ccc(/C=C/C2=Cc3c(sc(NC(=O)CSc4n[nH]c(N)n4)c3C#N)C(C)(C)C2)cc1	-26.6	-14.0	43.2*	-42.7	-2.5
COc1ccc(Nc2nc(-c3ccccc3)nc3ccccc23)cc1	-6.8	1.2	10.8	-28.8	-4.9
COc1ccc(OC)c(NC(=O)CSc2nc3[nH]c(=O)[nH]c(=O)c3s2)c1	9.9	-31.3	37.1*	-1.1	5.0
Cc1cc2c(SCC(=O)Nc3cccc(O)c3)ncnc2s1	-8.5	-25.8	53.7*	-24.2	9.9
CCOC(=O)C1CCN(C(=O)Nc2ccc3nc(-c4ccco4)c(-c4ccco4)nc3c2)CC1	/	/	/	44.8*	/
O=c1oc2ccccc2nc1/C=C(\O)c1ccccc1	23.5	-2.9	2.9	/	3.7
COCCCNc1oc(COc2ccc(Cl)cc2Cl)nc1C#N	-7.0	17.2*	-0.7	2.2	0.3
Cc1ccc(-c2nc3c(Cl)cc(C(F)(F)F)cn3c2Cc2ccccc2C(F)(F)F)cc1	-24.7	-12.8	35.3*	/	0.6
O=C(Cc1cccs1)NNC(=O)c1ccccc1Cl	15.6	3.2	2.5	-0.1	3.6
O=C1C(C23CC4CC(CC(C4)C2)C3)C(=O)N(c2ccccc2)N1c1ccccc1	-2.4	6.3	-0.7	-1.1	-1.1
Cc1ccc(S(=O)(=O)N(Cc2ccc(Cl)cc2)c2ccccc2C(=O)O)cc1	5.5	0.6	30.3	-12.2	7.9
CC[C@]1(C(=O)OC)[C@H]2C(=O)N(C)C(=O)[C@H]2[C@H]2CN=C(SCc3ccc(Cl)cc3)N21	2.1	-1.4	0.7	2.5	-3.5
COc1ccc(N=C2S/C(=C\c3ccc(OCC(=O)O)cc3)C(=O)N2CCc2c[nH]c3ccccc23)cc1	-1.1	-6.8	68.4*	-24.9	3.8
Cc1ccc(S(=O)(=O)NCC2CCN(C(=O)C(=O)c3cc4ccccc4o3)CC2)cc1	-4.4	-5.9	5.3	/	-4.5
Cc1cc(CNC(=O)C(C)n2cc([N+](=O)[O-])cn2)c2ccccc2n1 (stereo unspecified)	11.5	7.8	-0.4	2.5	-5.8
CCC(=O)OC1(C)C(=O)C=C2C=C(c3ccc(C#N)cc3)OC=C2C1=O (stereo unspecified)	24.8	0.2	42.4*	22.8	-1.4
COc1cc(Cc2nc3ccc(S(=O)(=O)N4CCOCC4)cc3[nH]2)cc(OC)c1OC	2.6	3.7	-5.8	-4.0	5.0
CCN(Cc1ccccc1)C(=O)c1ccc(N(C)S(=O)(=O)c2ccc(C)cc2)cc1	-12.8	-2.5	-4.3	-13.3	-3.0
CC1=C(C(=O)OCc2ccccc2)C(c2ccc(C)o2)C2=C(CCCC2=O)N1 (stereo unspecified)	-3.7	33.4*	0.9	-4.8	2.7
